Measurements published in ChEMBL document CHEMBL4020842, “Discovery of N1-(4-((7-Cyclopentyl-6-(dimethylcarbamoyl)-7 H-pyrrolo[2,3- d]pyrimidin-2-yl)amino)phenyl)- N8-hydroxyoctanediamide as a Novel Inhibitor Targeting Cyclin-dependent Kinase 4/9 (CDK4/9) and Histone Deacetlyase1 (HDAC1) against Malignant Cancer” (J Med Chem, 2018).
Calls of active or inactive are those of the source. The rule behind the calls is not given here.

Columns and labels:
A549 [1] = experiment: Induction of apoptosis in human A549 cells assessed as late apoptotic cells at 5 uM after 48 hrs by annexin V-FITC/propidium iodide staining based flow cytometry (reference value: 0.88%); assay type: functional
A549 [2] = experiment: Induction of apoptosis in human A549 cells assessed as late apoptotic cells at 1 uM after 48 hrs by annexin V-FITC/propidium iodide staining based flow cytometry (reference value: 0.88%); assay type: functional
A549 [3] = experiment: Induction of apoptosis in human A549 cells assessed as live cells at 1 uM after 48 hrs by annexin V-FITC/propidium iodide staining based flow cytometry (reference value: 92.7%); assay type: functional
NCI-H460 [4] = experiment: Induction of apoptosis in human NCI-H460 cells assessed as necrotic cells at 5 uM after 48 hrs by annexin V-FITC/propidium iodide staining based flow cytometry (reference value: 1.34%); assay type: functional
NCI-H460 [5] = experiment: Induction of apoptosis in human NCI-H460 cells assessed as live cells at 5 uM after 48 hrs by annexin V-FITC/propidium iodide staining based flow cytometry (reference value: 97.3%); assay type: functional
T47D [6] = experiment: Induction of apoptosis in human T47D cells assessed as late apoptotic cells at 10 uM after 48 hrs by annexin V-FITC/propidium iodide staining based flow cytometry (reference value: 6.16%); assay type: functional
MDA-MB-231 [7] = experiment: Induction of apoptosis in human MDA-MB-231 cells assessed as late apoptotic cells at 10 uM after 48 hrs by annexin V-FITC/propidium iodide staining based flow cytometry (reference value: 1.53%); assay type: functional
Hep 3B2 [8] = experiment: Cell cycle arrest in human Hep3B cells assessed as accumulation at G0/G1 phase at 625 nM after 24 hrs by propidium iodide staining based flow cytometry; assay type: functional
Outline: (§1)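 Cells were exposed for 24 h to a range of concentrations (625 nM, 2.5 and 10 µM), with DMSO vehicle as control. They were then stained with propidium iodide and analysed by flow cytometry to obtain the percentages of cells in G0/G1, S and G2 phases.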

A549 [9] = experiment: Cell cycle arrest in human A549 cells assessed as accumulation at G0/G1 phase at 625 nM after 24 hrs by propidium iodide staining based flow cytometry; assay type: functional; outline: as §1
[10] = target: CDK4/Cyclin D3 (Homo sapiens) (UniProt P11802+P30281); experiment: Inhibition of recombinant human full length N-terminal GST-tagged CDK4/Cyclin-D3 co-expressed in baculovirus infected sf21 cells at 1 uM using Rb substrate in presence of [gamma33P]ATP after 10 mins by scintillation counting method relative to control
[11] = target: Cyclin-dependent kinase 2/cyclin E1 (Homo sapiens) (UniProt P24864+P24941); experiment: Inhibition of recombinant human full length C-terminal 6His-tagged CDK2/N-terminal GST-tagged Cyclin-E co-expressed in baculovirus infected sf21 cells at 1 uM using histone H1 substrate in presence of [gamma33P]ATP after 10 mins by scintillation counting method relative to control
[12] = target: CDK2/Cyclin A2 (Homo sapiens) (UniProt P24941+P20248); experiment: Inhibition of recombinant human full length C-terminal 6His-tagged CDK2/N-terminal GST-tagged Cyclin-A co-expressed in baculovirus infected sf21 cells at 1 uM relative to control
[13] = target: High affinity nerve growth factor receptor (Homo sapiens, UniProt P04629); experiment: Inhibition of recombinant human N-terminal His6-tagged TrkA (440-end residues) expressed in baculovirus infected sf21 cells
NCI-H460 [14] = experiment: Cytotoxicity against human NCI-H460 cells assessed as reduction in cell viability after 72 hrs by CCK8 assay; assay type: functional, cell-based; conditions: NCI-H460, 72 h
A549 [15] = experiment: Induction of apoptosis in human A549 cells assessed as early apoptotic cells at 10 uM after 48 hrs by annexin V-FITC/propidium iodide staining based flow cytometry (reference value: 0.41%); assay type: functional
MDA-MB-231 [16] = experiment: Cytotoxicity against human MDA-MB-231 cells assessed as reduction in cell viability after 72 hrs by CCK8 assay; assay type: functional, cell-based; conditions: MDA-MB-231, 72 h
4T1 [17] = experiment: Cytotoxicity against mouse 4T1 cells assessed as reduction in cell viability after 72 hrs by CCK8 assay; assay type: functional, cell-based; conditions: 4T1, 72 h
HepG2 = experiment: Induction of apoptosis in human HepG2 cells assessed as necrotic cells at 10 uM after 48 hrs by annexin V-FITC/propidium iodide staining based flow cytometry (reference value: 2.32%); assay type: functional
Hep 3B2 [18] = experiment: Induction of apoptosis in human Hep3B cells assessed as necrotic cells at 10 uM after 48 hrs by annexin V-FITC/propidium iodide staining based flow cytometry (reference value: 4.97%); assay type: functional
Hep 3B2 [19] = experiment: Induction of apoptosis in human Hep3B cells assessed as necrotic cells at 1 uM after 48 hrs by annexin V-FITC/propidium iodide staining based flow cytometry (reference value: 4.97%); assay type: functional
T47D [20] = experiment: Induction of apoptosis in human T47D cells after 48 hrs by annexin V-FITC/propidium iodide staining based flow cytometry; assay type: functional, cell-based
Histone deacetylase 1 [21] = target: T1, Histone deacetylase 1 (Homo sapiens, UniProt Q13547); experiment: Inhibition of HDAC1 in human HepG2 cells assessed as increase in acetylated-histone H3 level at 1 to 5 uM after 48 hrs by Western blot method; assay type: cell-based
NCI-H460 [22] = experiment: Induction of apoptosis in human NCI-H460 cells assessed as reduction in Bcl2 protein expression after 48 hrs by Western blot method; assay type: functional, cell-based
Outline: (§2)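 Cells were treated with or without test agent, alongside a control, for 48h. They were then lysed and analysed by Western blot for Bcl-2 protein and cleaved caspase 3.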

MDA-MB-231 [23] = experiment: Induction of apoptosis in human MDA-MB-231 cells assessed as caspase-3 cleavage after 48 hrs by Western blot method; assay type: functional, cell-based; outline: as §2
T47D [24] = experiment: Induction of apoptosis in human T47D cells assessed as caspase-3 cleavage after 48 hrs by Western blot method; assay type: functional, cell-based; outline: as §2
A549 [25] = experiment: Induction of apoptosis in human A549 cells assessed as caspase-3 cleavage after 48 hrs by Western blot method; assay type: functional, cell-based
Outline: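 Cells were treated with or without compound and control for 48 h, then lysed. Bcl-2 and cleaved caspase 3 were assessed by Western blot.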

Histone deacetylase 1 [26] = target: T1, Histone deacetylase 1; experiment: Inhibition of HDAC1 in human Hep3B cells assessed as increase in p53 phosphorylation at Ser15 residue at 1 to 5 uM after 48 hrs by Western blot method; assay type: cell-based
A549 [27] = experiment: Inhibition of CDK4 protein expression in human A549 cells at 0.1 to 1 uM after 24 hrs by immunofluorescence assay; assay type: functional, cell-based
Outline: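 Cells treated 24 h with test compound or vehicle. For the CDK4 read-out the compound was used at 100 nM, and for acetyl-histone H3 at 1 µM. CDK4 and acetyl-histone H3 were then detected by immunofluorescence staining and compared with vehicle-treated cells.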

[28] = Lipophilicity, log P of the compound by HPLC based shake flask method; assay type: physicochemical
4T1 [29] = experiment: Antitumor activity against mouse Fluc-labeled 4T1 cells implanted in Balb/c mouse assessed as reduction in tumor weight at 130 mg/kg, ip administered daily for 18 days measured after 8 to 25 days; assay type: functional, organism-based
Outline: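 Luciferase (Fluc) reporter introduced into 4T1 cells by lentiviral transduction. Cells implanted orthotopically into mammary fat pads of female BALB/c mice aged 6–8 weeks. Once tumours averaged 100 mm3, dosing was daily by IP injection. Bioluminescence imaging was done at days 8 and 25 to reflect viable tumour cell number. Tumour weight was recorded at study end.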

T1 sequence (Q13547 whole entry): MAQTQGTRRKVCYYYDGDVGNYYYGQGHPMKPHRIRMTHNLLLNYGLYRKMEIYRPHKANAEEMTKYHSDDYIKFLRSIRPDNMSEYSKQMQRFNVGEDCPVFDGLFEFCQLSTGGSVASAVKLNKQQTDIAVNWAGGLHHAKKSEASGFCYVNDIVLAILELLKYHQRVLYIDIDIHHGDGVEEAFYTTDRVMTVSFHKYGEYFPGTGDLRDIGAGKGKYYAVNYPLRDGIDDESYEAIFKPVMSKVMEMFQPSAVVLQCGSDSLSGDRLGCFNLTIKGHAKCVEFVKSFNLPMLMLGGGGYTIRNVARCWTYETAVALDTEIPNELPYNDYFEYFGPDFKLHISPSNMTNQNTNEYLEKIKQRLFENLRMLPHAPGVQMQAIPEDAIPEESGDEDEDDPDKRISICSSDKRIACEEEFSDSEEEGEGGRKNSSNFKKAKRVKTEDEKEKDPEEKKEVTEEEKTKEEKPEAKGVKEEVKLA
Sequence of High affinity nerve growth factor receptor (P04629 whole entry): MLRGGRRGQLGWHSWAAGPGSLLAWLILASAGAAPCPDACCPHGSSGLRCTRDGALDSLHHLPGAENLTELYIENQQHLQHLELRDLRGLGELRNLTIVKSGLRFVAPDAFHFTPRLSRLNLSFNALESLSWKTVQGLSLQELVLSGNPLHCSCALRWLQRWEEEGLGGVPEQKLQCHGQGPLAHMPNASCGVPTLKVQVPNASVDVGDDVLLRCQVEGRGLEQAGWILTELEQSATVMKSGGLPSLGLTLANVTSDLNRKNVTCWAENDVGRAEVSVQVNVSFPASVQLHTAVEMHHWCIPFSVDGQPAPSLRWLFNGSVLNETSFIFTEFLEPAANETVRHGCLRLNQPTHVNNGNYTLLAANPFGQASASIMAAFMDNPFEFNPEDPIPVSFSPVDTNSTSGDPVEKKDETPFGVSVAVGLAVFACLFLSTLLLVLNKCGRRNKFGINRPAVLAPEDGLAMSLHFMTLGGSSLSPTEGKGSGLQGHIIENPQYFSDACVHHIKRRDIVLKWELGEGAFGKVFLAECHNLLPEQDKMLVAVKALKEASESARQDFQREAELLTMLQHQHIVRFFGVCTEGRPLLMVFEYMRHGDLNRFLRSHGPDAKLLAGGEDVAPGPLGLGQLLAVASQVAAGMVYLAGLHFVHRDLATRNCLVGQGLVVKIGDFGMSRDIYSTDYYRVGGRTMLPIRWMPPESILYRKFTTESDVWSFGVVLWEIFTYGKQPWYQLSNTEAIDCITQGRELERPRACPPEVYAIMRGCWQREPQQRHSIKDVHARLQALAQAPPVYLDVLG

inhibition [10]: 101%
inhibition [11]: 66%
inhibition [12]: 71%
IC50 [13]: 31 nM
inhibition (Histone deacetylase 1 [21]): Active
inhibition (Histone deacetylase 1 [26]): Active
logP [28]: 2.62
SMILES: CN(C)C(=O)c1cc2cnc(Nc3ccc(NC(=O)CCCCCCC(=O)NO)cc3)nc2n1C1CCCC1
Activity (A549 [1]): 13%
Activity (A549 [2]): 1.93%
Activity (A549 [3]): 90.9%
Activity (NCI-H460 [4]): 3.88%
Activity (NCI-H460 [5]): 88.9%
Activity (T47D [6]): 17.1%
Activity (MDA-MB-231 [7]): 6.59%
Activity (Hep 3B2 [8]): Active
Activity (A549 [9]): Active
IC50 (NCI-H460 [14]): 3780 nM
Activity (A549 [15]): 5.95%
IC50 (MDA-MB-231 [16]): 1860 nM
IC50 (4T1 [17]): 1110 nM
Activity (HepG2): 5.75%
Activity (Hep 3B2 [18]): 3.02%
Activity (Hep 3B2 [19]): 3.3%
Activity (T47D [20]): Dose-dependent effect
Activity (NCI-H460 [22]): Active
Activity (MDA-MB-231 [23]): Active
Activity (T47D [24]): Active
Activity (A549 [25]): Active
inhibition (A549 [27]): Active
Activity (4T1 [29]): Active
